From PubChem BioAssay
PGC1a acetyl up: raises PGC1a acetylation signal in U2OS cells; U2OS PGC1a acetylation AlphaScreen, overnight; activation, % at 15.6 µM; 350,000 compounds, 0.21% hits;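 active means every replicate reaching activation of at least 50%, whatever the mean replicate activation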;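 further: hits raise the AlphaScreen acetylation signal above neutral controls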
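System – flag-PGC1a/GCN5 U2OS cells · Quantity – 7000 U2OS cells per well · Signal – AlphaScreen proximity luminescence, anti-acetyl-lysine antibody · Schedule – overnight compound treatment, 37 °C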
* = called active by the depositor. A selection follows.

SMILES	PGC1a acetyl up
COc1cc(OC)c2c(-c3cccc(-c4cccc(C)c4)c3)cc(=O)oc2c1	60*
CCOC(=O)/C(=C\c1cccnc1)C(=O)c1cc(C(C)=O)c(Nc2ccccc2)s1	-84
COc1ccc(OC)c(N(CC(=O)Nc2ccccc2)S(C)(=O)=O)c1	-43
CCOc1cc(/C=C2\CN(C)C/C(=C\c3ccc(O)c(OCC)c3)C2=O)ccc1O	-53
Cc1c(Nc2cc(Cl)c3nonc3c2[N+](=O)[O-])c(=O)n(-c2ccccc2)n1C	-40
CC(NCc1cccs1)C(=O)NC1CCCCC1 (configuration not stated)	-45
O=C(CCCc1cccs1)NCCc1c[nH]c2ccccc12	-42
Cc1ccc(NC(=O)c2ccccc2)cc1-n1cnnn1	-40
O=C(O)c1cc(N2CCCCC2)ccn1	-48
NC(=O)c1ccc(NC(=O)C#Cc2ccccc2)cc1	203*
CCOc1ccc(Nc2ncnc3ccc([N+](=O)[O-])cc23)cc1	-50
O=C(O)CSCC(=O)NCc1ccc(Cl)cc1Cl	-41
Cc1cc(/C=C2\C(=N)N3N=C(C(C)C)SC3=NC2=O)c(C)n1Cc1ccccc1	-49
CCn1c(SCC(=O)Nc2ccc(OC)c(OC)c2)nnc1-c1cccs1	-41
O=C(Nc1c(F)cccc1F)c1ccc(-n2cncn2)nc1	53*
COc1cccc(N(CC(=O)N2CCN(Cc3ccccc3)CC2)S(C)(=O)=O)c1	-46
O=C(NCc1cccnc1)c1ccc(NC(=O)c2cccc([N+](=O)[O-])c2)cc1	171*
COc1ccc(-n2c(C)c([N+](=O)[O-])c3ccc(O)c(CN(C)C)c32)cc1	-37
CCCNC(=O)N(C)C[C@H]1Oc2cc(C#CCC(C)C)ccc2S(=O)(=O)N([C@@H](C)CO)C[C@H]1C	-51
O=C(c1ccc([N+](=O)[O-])s1)N1CCc2ccccc2C1	-47
C[C@H](CO)N1C[C@H](C)[C@@H](CN(C)Cc2ccc(C(F)(F)F)cc2)Oc2ccc(NS(=O)(=O)c3ccc(F)cc3)cc2C1=O	-103
O=C(c1cccc(N2C(=O)C3C4C=CC(C4)C3C2=O)c1)N1CCCc2ccccc21 (configuration not stated)	-42
CO[C@H]1CN(C)C(=O)c2cc(NS(=O)(=O)c3cn(C)cn3)ccc2OC[C@@H](C)NC[C@H]1C	-55
CN1C2C=C3C(C#N)=C(N)C(C#N)(C#N)C(c4ccc(Br)cc4)C3C1CC2 (configuration not stated)	-42
CSc1ncccc1C(=O)N1CCN(C(=O)c2ccccc2)CC1	-44
SMILES	PGC1a acetyl up
CC(c1n[nH]c(=S)n1Cc1ccccc1)N(C)C (configuration not stated)	-50
Oc1ccc(/C=N/Nc2nc(-c3ccc(Cl)cc3)cc(C(F)(F)F)n2)cc1	-64
CC1CCCN(C(=O)Cc2ccc(F)cc2)C1 (configuration not stated)	-75
COc1cccc(-c2ccc(C3[C@@H]4CN(S(=O)(=O)c5cccc(OC)c5)C[C@H]3N4)cc2)c1 (some centres not stated)	57*
Cc1[nH]c(=O)[nH]c(=O)c1S(=O)(=O)Nc1ccc(F)c(Cl)c1	-47
C[C@H](CO)N1C[C@H](C)[C@@H](CN(C)C(=O)c2ccccn2)Oc2ncc(-c3cccc(C#N)c3)cc2C1=O	-58
CC1CCCCC12NC(=O)N(CC(=O)NCc1ccc3c(c1)OCO3)C2=O (configuration not stated)	-46
CC1=NN(C(=O)c2ccc(C)cc2)C(O)(C(F)(F)OC(F)(F)F)C1 (configuration not stated)	55*
O=C(CSc1nc2cc(Cl)ccc2s1)NCC1CCCO1 (configuration not stated)	-52
COc1ccc(C#Cc2c(-c3ccccc3)n(-c3ccccc3)c3ccc(CO)cc23)cc1	71*
CCN1/C(=C/c2ccc3cccc(C)c3[n+]2CC)Sc2ccccc21	185*
Cc1ccccc1CSc1nnc(-c2ccco2)n1Cc1ccco1	-99
COc1cccc(CN2C[C@@H]3N[C@H](C2)C3c2ccc(-c3ccccc3OC)cc2)c1 (some centres not stated)	58*
COc1ccccc1C(=O)/C=C/c1ccc(N2CCCCC2)c([N+](=O)[O-])c1	187*
CCNC(=S)N1C2CCC1CC(NC(=O)NC1CCCCC1)C2 (configuration not stated)	-48
CN(C)c1ccc(Sc2ccc3nc(N)nc(N)c3c2)cc1	-46
O=C(Cc1ccc2c(c1)OCO2)NN=Cc1ccc([N+](=O)[O-])o1	137*
Cn1ncc2c(O/N=C(\N)c3ccc(C(F)(F)F)cc3)ncnc21	-44
C=C1C(=O)O[C@H]2[C@@H]1CC/C(CO)=C\CC[C@@]1(C)O[C@@H]21	61*
O=C(NC1CCCN(Cc2ccc(Cl)cc2)C1)c1ccccc1C(F)(F)F (configuration not stated)	-47
C[C@H]1CCCCO[C@H](CN(C)Cc2ccc3c(c2)OCO3)[C@@H](C)CN([C@@H](C)CO)C(=O)c2cc(NC(=O)Nc3ccc(C(F)(F)F)cc3)ccc2O1	-79
COc1cccc(N(CC(=O)NCc2cccnc2)S(C)(=O)=O)c1	89*
Nc1nnc(CC(=O)N/N=C/c2ccccc2OCc2ccc(F)cc2)s1	-61
CCOC(=O)N1CCN(C(=O)C(NS(=O)(=O)c2cccc3nsnc23)c2ccccc2)CC1 (configuration not stated)	59*
C#CCN(C[C@@H]1[C@@H](OC(=O)NCCCCCC)[C@@H](OC(=O)NCCCCCC)Cn2c(=O)ccc(=O)n21)S(=O)(=O)c1ccc(C)cc1	-92
SMILES	PGC1a acetyl up
Fc1ccc(CN(Cc2ccccc2)C(c2cccs2)c2nnnn2C2CCCCC2)cc1 (configuration not stated)	-42
O=C(OCn1ncc(Br)c(Br)c1=O)c1ccc(F)cc1	-37
COC(=O)c1ccc2[nH]c3cccc(/C(=C/c4ccccc4)c4ccccc4)c3c2c1	61*
CC[C@H](C)[C@H](NC(=O)c1ccc(Cl)cc1)C(=O)OCC(=O)c1ccc2c(c1)NC(=O)CO2	-40
CCOC(=O)C1CCCN(C(=O)CSc2ccc(Br)cc2)C1 (configuration not stated)	-78
C[C@@H]1CN([C@H](C)CO)C(=O)c2cc(NC(=O)Cc3cn(C)c4ccccc34)ccc2O[C@@H]1CN(C)C(=O)Nc1ccccc1	-108
CCCCn1nc(NC(=O)c2cccs2)c2cc3ccccc3nc21	-48
CCOc1ccc2c(c1)C(C)=CC(C)(C)N2S(=O)(=O)c1ccc(NC(C)=O)cc1	106*
CCN(CC)C(=O)c1sc(NC(=O)c2ccncc2)c(C(=O)OC)c1C	-52
CCOc1ccc(/C=C/C(=O)Oc2ccccc2)cc1	154*
COc1cccc(-c2ccc(C3[C@@H]4CN(C(=O)C5CC5)C[C@H]3N4)cc2)c1 (some centres not stated)	57*
Cc1ccc(NCC(=O)N/N=C\C(Br)=C\c2ccccc2)cc1	145*
C/C(=N\Nc1nc(C)cc(=O)[nH]1)C1CC1	-41
N#C/C(=C/c1ccc(N2CCCCCC2)o1)c1ccc(F)cc1	91*
C[C@H](CO)N1C[C@H](C)[C@H](CN(C)S(=O)(=O)c2ccc(F)cc2)Oc2ccc(NS(=O)(=O)c3cn(C)cn3)cc2C1=O	-51
O=[N+]([O-])c1ccc(S(=O)(=O)c2cccc(C(F)(F)F)c2)nc1	172*
COc1ccc(OC)c(/C=N/NC(=O)c2[nH]ncc2Br)c1	-44
Cc1nc2ncnn2c(C)c1CCC(=O)N1CCN(c2ccccn2)CC1	-43
O=C(/C=C/c1ccccc1)CC(O)(c1ccccc1)C(F)(F)C(F)F (configuration not stated)	-42
COc1cc(/C=N/NC(=O)c2ccncc2)ccc1OC(C)=O	-49
Cc1cc(C)nc(NS(=O)(=O)c2ccc(NC(=O)Nc3ccccc3)cc2)n1	-97
O=C(COc1ccc([N+](=O)[O-])cc1)Nc1ccc(C(=O)NCc2cccnc2)cc1	192*
CO[C@@H]1CN(C)C(=O)c2cc(NC(C)=O)ccc2OC[C@@H](C)N(Cc2ccccc2C(=O)O)C[C@@H]1C	-43
